Reference: PMC7540576 (Chembiochem, 2020)
Non-standard residues stand in square brackets, D forms with d. Residues, ends and D or L forms follow the SMILES beside them. *: point of attachment. Orn(α-tetramethylguanidino) = CN(C)C(=N[C@@H](CCCN)C(=O)*)N(C)C

Key:
[1] = system: A. baumannii ATCC 15308 ribosomes; assay: Fluorescence polarization assay, 70S ribosome of A. baumannii; assay type: binding, Acinetobacter baumannii DSM 30008 / ATCC 15308; settings: RF1 added at equimolar quantities to the A. baumannii ribosome preparation
Procedure, shortened: (§1)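 70S ribosomes came from log-phase cultures (OD600 ~1): bead-mill lysis in HEPES buffer pH 7.6, DNase I/meropenem, clarification, then 165000 g for 17 h. Concentration by A260 (1 AU = 28 pmol/mL). In casein-blocked wells, ribosomes were twofold diluted in 23 steps (12 µmol/L–2.9 pmol/L) with Cf-labeled peptide added at 40 nmol/L, then incubated 90 min at 28 °C in the dark. Polarization read at ex485/em535. K_d came from a variable-slope dose-response fit of ≥2 triplicate experiments on different days.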

[2] = system: ribosome of S. aureus DSM 6247; assay: Fluorescence polarization assay, 70S ribosome of S. aureus; assay type: binding, Staphylococcus aureus DSM 6247; settings: S. aureus ribosome versus E. coli ribosome
Procedure, shortened: as §1

E. coli BW25113 [3] = assay: Antimicrobial activity; assay type: cell-based, Escherichia coli BW25113; settings: broth micro dilution, 25 % MHB2, 7.5×10^6 cfu/mL, 37 °C, 20±2 h, triplicates
Procedure, shortened: (§2)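 Broth microdilution in 25% MHB2. Aqueous peptide stock (3 g/L) serially twofold diluted from 128 µg/mL in eight steps. Overnight 25% MHB2 cultures were diluted 30-fold, grown 4 h (37 °C, 200 rpm), and adjusted by McFarland to give a final 7.5×10^6 cfu/mL. Plates were incubated 20±2 h at 37 °C and OD595 read. MIC was the lowest concentration preventing visible growth. Triplicates.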

K. pneumoniae ATCC 10031 [4] = assay: Antimicrobial activity; assay type: cell-based, Klebsiella pneumoniae DSM 681 / ATCC 10031; settings: broth micro dilution, 25 % MHB2, 7.5×10^6 cfu/mL, 37 °C, 20±2 h, triplicates
Procedure, shortened: as §2

A. baumannii ATCC 15308 = assay: Antimicrobial activity; assay type: cell-based, Acinetobacter baumannii DSM 30008 / ATCC 15308; settings: for MIC: broth micro dilution, 25 % MHB2, 7.5×10^6 cfu/mL, 37 °C, 20±2 h, triplicates
Procedure, shortened: as §2

P. aeruginosa ATCC 27853 = assay: Antimicrobial activity; assay type: cell-based, Pseudomonas aeruginosa DSM 1117 / ATCC 27853; settings: broth micro dilution, 25 % MHB2, 7.5×10^6 cfu/mL, 37 °C, 20±2 h, triplicates
Procedure, shortened: as §2

S. aureus DSM 6247 [5] = assay: Antimicrobial activity; assay type: cell-based, Staphylococcus aureus DSM 6247; settings: broth micro dilution, 25 % MHB2, 7.5×10^6 cfu/mL, 37 °C, 20±2 h, triplicates
Procedure, shortened: as §2

E. coli BW25113 [6] = assay: Bacterial uptake, peptide quantified by LC-MS; assay type: cell-based, Escherichia coli BW25113; settings: high cell counts, 30 min
Procedure, shortened: (§3)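 Cultures in 25% MHB2 were grown 4.0±0.25 h after 30-fold dilution, sized by OD600 (1.0 = 1.2×10^9 cfu/mL), pelleted and resuspended to 1.5×10^10 or 1.5×10^9 cfu/mL. Each was mixed 1:1 with medium containing 16 µg/mL peptide and shaken 30 min at 37 °C, with viable counts plated. Peptide in the supernatant (pellets also quantified) was measured by SPE then RP-HPLC-ESI-MS/MS MRM against a cell-free 8 µg/mL control and an on-plate calibration. Uptake was taken as the difference. Triplicate, repeated another day.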

K. pneumoniae ATCC 10031 [7] = assay: Bacterial uptake, peptide quantified by LC-MS; assay type: cell-based, Klebsiella pneumoniae DSM 681 / ATCC 10031; settings: high cell counts, 30 min
Procedure, shortened: as §3

S. aureus DSM 6247 [8] = assay: Bacterial uptake, peptide quantified by LC-MS; assay type: cell-based, Staphylococcus aureus DSM 6247; settings: ∼7.5×10^9 cells/mL, 30 min, relative to cell-free medium, LC-MS MRM (Figure S3)
Procedure, shortened: as §3

[9] = system: Gram‐negatives (E. coli, K. pneumoniae, A. baumannii, P. aeruginosa); assay: Bacterial uptake, values stated for the Gram-negatives together; assay type: cell-based; settings: 30 min
Procedure, shortened: as §3

E. coli BL21AI = E. coli BL21AI incubated with 4 mg/L peptide; cited from earlier work
[10] = calculated from reduced quantity in supernatant

Compound | Effect of recombinant E. coli RF1 on K d [1] | K d, fold higher than for E. coli [2] [fold] | MIC (E. coli BW25113 [3]) | MIC (K. pneumoniae ATCC 10031 [4]) | MIC, fold difference E. coli versus A. baumannii (A. baumannii ATCC 15308; MIC 4 μg/mL for E. coli and 128 μg/mL for A. baumannii) [fold] | MIC (A. baumannii ATCC 15308) | MIC (P. aeruginosa ATCC 27853) | MIC (S. aureus DSM 6247 [5]) | Peptide per single cell, on average (E. coli BW25113 [6]) [fg] | Uptake (peptide amount) (E. coli BW25113 [6]) [ng] | Uptake rate (E. coli BW25113 [6]; [10]) [%] | Peptide per single cell, on average (K. pneumoniae ATCC 10031 [7]) [fg] | Uptake (peptide amount) (K. pneumoniae ATCC 10031 [7]) [ng] | Uptake rate (K. pneumoniae ATCC 10031 [7]; [10]) [%] | Total quantities determined in supernatants and pellets (S. aureus DSM 6247 [8]) | Relative peptide quantity in culture supernatants ([9]; high cell counts ∼7.5×10^9 cells/mL, typical value, except for E. coli) | Uptake rates ([9]; low cell counts, Gram-negatives) | Peptide per cell (E. coli BL21AI) [fg/cell]
CC[C@H](C)[C@H](NC(=O)[C@H](Cc1ccc(O)cc1)NC(=O)[C@@H](NC(=O)[C@@H]1CCCN1C(=O)[C@H](CCCNC(=N)N)NC(=O)[C@H](CC(N)=O)NC(=O)[C@H](CC(N)=O)NC(=O)[C@H](CCCN)N=C(N(C)C)N(C)C)C(C)C)C(=O)N1CCC[C@H]1C(=O)N[C@@H](CCCNC(=N)N)C(=O)N1CCC[C@H]1C(=O)N[C@@H](CCCNC(=N)N)C(=O)N1CCC[C@H]1C(=O)N1CCC[C@H]1C(=O)N[C@@H](Cc1c[nH]cn1)C(=O)N1CCC[C@H]1C(=O)N[C@@H](CCCNC(=N)N)C(=O)N[C@@H](CC(C)C)C(=O)O [Api137] ({Orn(α-tetramethylguanidino)}-NNRPVYIPRPRPPHPRL-OH) | did not affect | 34 | 4 (1.8) mg/L | 2 (0.9) mg/L | 32 | 128 (56) mg/L | >128 (>56) mg/L | >128 (>56) mg/L |  |  |  |  |  |  |  |  |  | 
CC[C@H](C)[C@H](NC(=O)[C@@H](CCCNC(=N)N)NC(=O)[C@H](CCCNC(=N)N)NC(=O)[C@@H]1CCCN1C(=O)[C@@H]1CCCN1C(=O)[C@H](CCCNC(=N)N)NC(=O)[C@@H]1CCCN1C(=O)[C@H](CCCNC(=N)N)NC(=O)[C@@H]1CCCN1C(=O)[C@H](CC(C)C)NC(=O)[C@H](Cc1ccc(O)cc1)NC(=O)[C@@H]1CCCN1C(=O)[C@@H]1CCCN1C(=O)[C@H](CCCCN)NC(=O)[C@H](CC(=O)O)NC(=O)[C@@H](N)C(C)C)C(=O)N[C@@H](Cc1ccc(O)cc1)C(=O)N[C@@H](CC(N)=O)C(=O)N[C@H](CCCNC(=N)N)C(N)=O [Onc112] (H-VDKPPYLPRPRPPR[dR]IYN[dR]-NH2) |  |  | 8 (3.4) mg/L | 2 (0.8) mg/L |  | 32 (13.4) mg/L | 64 (26.8) mg/L | 64 (26.8) mg/L | 0.5 | 352 | ~44 | 0.3 | 208 | ~25 | around 110% | around 75% | below 20% | 0.2
